For two compounds, Activity, survival and IC50 results are on record in ChEMBL document CHEMBL1138855, “Topomimetics of amphipathic beta-sheet and helix-forming bactericidal peptides neutralize lipopolysaccharide endotoxins” (J Med Chem, 2006).

pIC50: −log10 of the molar value. Calls of active or inactive are those of the source. The calls are words filed in the database; no cut-off is given here.

Test [1] deals with Escherichia coli. The test is described as follows: Antibacterial activity against Escherichia coli 0111:B4 assessed as LPS neutralisation at 5 uM by LAL assay. In kind it is functional, organism-based.
Test [2] deals with Salmonella typhimurium. The test is described as follows: Antibacterial activity against Salmonella Typhimurium assessed as LPS neutralisation by LAL assay at 5 uM. In kind it is functional, organism-based. Conditions: Salmonella enterica subsp. enterica serovar Typhimurium.
In test [3] the test system is Klebsiella pneumoniae. Description: Antibacterial activity against Klebsiella pneumoniae assessed as LPS neutralisation by LAL assay at 5 uM. In kind it is functional, organism-based.
For test [4], the system named is Pseudomonas aeruginosa. The test is described as follows: Antibacterial activity against Pseudomonas aeruginosa assessed as LPS neutralisation at 5 uM by LAL assay. In kind it is functional, organism-based.
Test [5] relates to Escherichia coli. The test is described as follows: Antibacterial activity against Escherichia coli 055:B5 assessed as LPS neutralisation at 5 uM by LAL assay. In kind it is functional, organism-based.
Test [6] has as its system Mus musculus. Description: Survival of Escherichia coli 0111:B4 LPS-challenged C57/BL6 mouse at 50 mg/kg, ip after 120 hrs relative to control. As to conditions: route intraperitoneal. In kind it is functional. In a few lines: (§1)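 Male C57/BL6 mice (n = 4–8/group) received a lethal LPS dose: 500 µg for E. coli 0111:B4, 600 µg for E. coli 055:B5 and 600 µg for Salmonella. LPS was premixed with compound in 2% DMSO v/v for 30 min, then injected i.p. Controls got DMSO alone or compound alone. Survival was followed for up to 120 h, and mean survival time was compared by Student's t-test.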

Test [7] has as its system Mus musculus. Description: Survival of Escherichia coli 055:B5 LPS-challenged C57/BL6 mouse at 50 mg/kg, ip after 120 hrs relative to control. The test is classed as functional. As to conditions: route intraperitoneal. In outline:
as §1

For test [8], the system named is Klebsiella pneumoniae. Description: Antibacterial activity against Klebsiella pneumoniae assessed as LPS neutralisation by LAL assay. In kind it is functional, organism-based. In outline: (§2)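 LPS was used at 0.04 units: 0.01 ng for E. coli 055:B5, 0.01 ng for E. coli 0111:B4, 0.003 ng for K. pneumoniae, 0.01 ng for P. aeruginosa, 0.03 ng for S. typhimurium and 0.03 ng for S. marcescens. IC50 came from sigmoidal fits of dose-response curves.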

Test [9] relates to Escherichia coli. Description: Antibacterial activity against Escherichia coli 0111:B4 assessed as LPS neutralisation by LAL assay. In kind it is functional, organism-based. In a few lines: as §2
Test [10] has as its system Mus musculus. Description: Survival of Escherichia coli 055:B5 LPS-challenged C57/BL6 mouse at 5 mg/kg, ip after 120 hrs relative 10 control. The test is classed as functional, organism-based. More on the design: dose 5 mg/kg. In outline: as §1
The subject of test [11] is Pseudomonas aeruginosa. Description: Antibacterial activity against Pseudomonas aeruginosa assessed as LPS neutralisation by LAL assay. The test is classed as functional, organism-based. In a few lines:
as §2

The test system of test [12] is Salmonella typhimurium. Description: Antibacterial activity against Salmonella Typhimurium assessed as LPS neutralisation by LAL assay. The test is classed as functional, organism-based, Salmonella enterica subsp. enterica serovar Typhimurium. Conditions: Salmonella enterica. In outline: as §2
Test [13] concerns Escherichia coli. The test is described as follows: Antibacterial activity against Escherichia coli 055:B5 assessed as LPS neutralisation by LAL assay. The test is classed as functional, organism-based. In a few lines: as §2
Test [14] has as its system Mus musculus. The test is described as follows: Survival of Salmonella LPS-challenged C57/BL6 mouse at 50 mg/kg, ip after 120 hrs relative to control. In kind it is functional. Conditions: route intraperitoneal. In outline: as §1

With `CC(C)(C)c1cc2c(OCC(=O)NCCCn3cncn3)c(c1)Cc1cc(C(C)(C)C)cc(c1OCC(=O)NCCCn1cncn1)Cc1cc(C(C)(C)C)cc(c1OCC(=O)NCCCn1cncn1)Cc1cc(C(C)(C)C)cc(c1OCC(=O)NCCCn1cncn1)C2`, the result with Escherichia coli [1], in the test with Salmonella typhimurium [2], with Klebsiella pneumoniae [3], in the test on Pseudomonas aeruginosa [4] and in the test on Escherichia coli [5] was inactive.

Turning to `CC(C)(C)c1cc2c(OCCCCNC(=N)N)c(c1)Cc1cc(C(C)(C)C)cc(c1OCCCCNC(=N)N)Cc1cc(C(C)(C)C)cc(c1OCCCCNC(=N)N)Cc1cc(C(C)(C)C)cc(c1OCCCCNC(=N)N)C2`, the survival at 50 mg/kg was 100% with Mus musculus [6], 40% in the test with Mus musculus [7] and 60% in the test with Mus musculus [14]. Moreover, the pIC50 – broadly, the IC50 on a negative log10 scale, so that one unit is a factor of ten – in the test on Klebsiella pneumoniae [8] is 6.00; in the test on Escherichia coli [9], 6.15; in the test on Pseudomonas aeruginosa [11], 5.82; with Salmonella typhimurium [12], 6.22; with Escherichia coli [13], 7.40. The result with Mus musculus [10] was inactive.
